Measurements pooled from the literature.
Target: TRAF2 and NCK-interacting protein kinase (TNIK, Homo sapiens, UniProt Q9UKE5)

Structure (SMILES)	effect on	action	technique	concentration	measurement	result
Cn1c2c(c3ccccc31)C(C#N)C(C)(C)NC2=O (centres unmarked)	thermal stability		DSF	10 µM	ΔTm	-0.1 °C
O=C(N[C@H]1CCCCC/C=C\C2C[C@@]2(C(=O)O)NC(=O)[C@@H]2C[C@@H](Oc3ccncc3)CN2C1=O)OC1CCCC1 (some centres unmarked)	binding		competition with immobilised ligand	1 µM	remaining binding	78%
Cn1c2c(c3ccc(Cl)c(Cl)c31)C(C#N)C(C)(C)NC2=O (centres unmarked)	thermal stability		DSF	10 µM	ΔTm	-0.4 °C
Nc1ncnc2occ(-c3ccc(NC(=O)Nc4cc(C(F)(F)F)ccc4F)cc3)c12	cell-free assay	inhibitor		20 µM	remaining signal	6.9%
CS(=O)(=O)Nc1cccc(-c2csc(NC(=O)CSc3nc4nccnc4c(=O)n3CCc3ccccc3)n2)c1	enzyme activity	inhibitor		10 µM	inhibition	-2%
Cn1c2c(c3ccc(Cl)c(Cl)c31)C(C#N)C1(CCOCC1)NC2=O (centres unmarked)	thermal stability		DSF	10 µM	ΔTm	-0.1 °C
COc1cccc2c(NCc3ccccc3)nc(-n3c(N)nc4ccccc43)nc12	target engagement in cells	inhibitor	chemoproteomics	20 mM	inhibition	3.5%
Cc1sc(C(=O)NC2COC2)cc1-n1cc(NC(=O)Nc2c(F)cccc2Cl)cn1	enzyme activity	inhibitor		10 µM	remaining activity	94.5%
CN(C)c1ncnc(-c2ccc3nc(Nc4cc(CN5CCN(C(=O)CC(F)(F)F)CC5)ccn4)[nH]c3c2)c1Cl	cell-free assay		competition with immobilised ligand	1 µM	remaining binding	53%
COc1cc(Cl)c(C(=O)N[C@@H](CN[C@H]2CC[C@@H](N)CC2)Cc2ccc(C#N)cc2)cc1-c1ccc(CN[C@H](C)c2ccc(C)cc2)o1	enzyme activity	inhibitor		1 µM	remaining activity	100%
CCN1CCC2(CC1)NC(=O)c1c(c3ccc(Cl)c(Cl)c3n1C)C2C#N (racemic)	thermal stability		DSF	10 µM	ΔTm	0 °C
COc1ccc2cc(OCC3(C(=O)O)CN(C(=O)c4ccc(F)cc4)C3)ccc2c1	cell-free assay		competition with immobilised ligand	1 µM	remaining binding	61%
CN1CC(Oc2cnc(C#N)cc2-c2ccn3nc(NC(=O)C4CC4)cc3c2)C1	enzyme activity	inhibitor		1 µM	inhibition	29%
O=C(O)[C@H]1[C@H](Cn2nnc3ccccc3c2=O)CC[C@@H]1C(=O)c1ccc(OCCC2CCOCC2)cc1	cell-free assay		competition with immobilised ligand	1 µM	remaining binding	84%
Cn1c2c(c3ccc(Cl)c(Cl)c31)C(C#N)C1(CCNCC1)NC2=O (racemic)	thermal stability		DSF	10 µM	ΔTm	-0.1 °C
Cn1nc(C(=O)NCc2ccc(C(=O)O)cc2)cc1-c1ccc2[nH]ccc2c1	cell-free assay		competition with immobilised ligand	0.1 µM	remaining binding	97%
Cc1ccc(C(=O)Nc2ccc(CN3CCN(C)CC3)c(C(F)(F)F)c2)cc1C#Cc1cnc2cccnn12	enzyme activity	inhibitor		23.5 nM	remaining activity	34%
CCCCN(CCCC)C(=O)CN1C[C@@H](c2cc(OC)c3c(c2)OCO3)[C@H](C(=O)O)[C@H]1CC(C)(C)CCC	cell-free assay		competition with immobilised ligand	1 µM	remaining binding	86%
CCC1(CC)NC(=O)c2c(c3ccc(Cl)c(Cl)c3n2C)C1C#N (centres unmarked)	thermal stability		DSF	10 µM	ΔTm	0.3 °C
Cn1cnc(Br)c1C1=CN(c2ncnc3[nH]cnc23)CCS1	enzyme activity	inhibitor	radiometric	2 µM	inhibition	88.7%
